Experimental data from ChEMBL document CHEMBL2331485, “Pyrimidoaminotropanes as potent, selective, and efficacious small molecule kinase inhibitors of the mammalian target of rapamycin (mTOR)” (J Med Chem, 2013).
Converted amounts (≈) assume the structure as drawn. The source made the active and inactive calls. The rule behind the calls is not given here.

Assays:
[1] = Inhibition of mTORC2 in human NCI-PC3 cells assessed as inhibition of AKT phosphorylation
[2] = Half life in mouse at 1 mg/kg, iv; assay type: ADME, organism-based; set-up: dose 1 mg/kg, route intravenous; details: in vivo
How it was run: (§1)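 Mouse PK used iv dosing at 1 mg/kg as a 60% PEG solution and po dosing at 5 mg/kg as a suspension in MCT. Clearance, unbound clearance, Vss, t1/2 and oral bioavailability were derived from these doses.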

[3] = Clearance in rat liver microsomes; assay type: ADME, Microsome
Mus musculus [4] = assay: Unbound clearance in mouse at 1 mg/kg, iv; assay type: ADME, organism-based; set-up: dose 1 mg/kg, route intravenous; details: in vivo; how it was run: as §1
[5] = Kinetic solubility of the compound; assay type: physicochemical; details: for solubility kinetic: read-out: Kinetic_solubility
[6] = Oral bioavailability in mouse at 5 mg/kg; assay type: ADME, organism-based; details: in vivo; how it was run: as §1
[7] = Plasma protein binding in rat at 5 uM after 4 hrs by rapid equilibrium dialysis; assay type: ADME, cell-free; details: read-out: PPB (converted)
[8] = Volume of distribution at steady state in mouse at 1 mg/kg, iv; assay type: ADME, organism-based; set-up: dose 1 mg/kg, route intravenous; details: in vivo, read-out: Vdss; how it was run: as §1
Cytochrome P450 3A4 = Cytochrome P450 3A4 (Homo sapiens, UniProt P08684); assay: Time dependent inhibition of human CYP3A4 preincubated for 30 mins in presence of NADPH; assay type: ADME
How it was run: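 TDI IC50 is the inhibitor concentration giving 50% loss of CYP3A4 activity after a 30 min pre-incubation with NADPH. It is reported as clean where no IC50 could be measured.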

PC-3 = assay: Cytotoxicity against human PC3 cells after 4 days by CellTiter-Glo assay; details: PC-3, 96 h
[9] = Clearance in human liver microsomes; assay type: ADME, Microsome
[10] = Clearance in mouse liver microsomes; assay type: ADME, Microsome
[11] = Plasma protein binding in mouse at 5 uM after 4 hrs by rapid equilibrium dialysis; assay type: ADME, cell-free; details: read-out: PPB (converted)
[12] = Cytotoxicity against human MCF7 neo/Her2 cells after 3 days by CellTiter-Glo assay; details: MCF7, 72 h
[13] = Plasma protein binding in human at 5 uM after 4 hrs by rapid equilibrium dialysis; assay type: ADME, cell-free; details: read-out: PPB (converted)
[14] = Clearance in mouse at 1 mg/kg, iv; assay type: ADME, organism-based; set-up: dose 1 mg/kg, route intravenous; details: in vivo; how it was run: as §1
[15] = Antitumor activity against human MCF7-neo/Her2 xenografted in nude mouse at 37 mg/kg, qd measured after 14 days; assay type: functional; details: 336 h, read-out: TGI
Mus musculus [16] = assay: Inhibition of mTORC1-mediated S6RP phosphorylation in human PC3 cells xenografted in NCR mouse up to 5 mg/kg, po measured at 6 hrs; assay type: functional, organism-based; set-up: dose 5 mg/kg; details: PC-3
mTORC1 = mTORC1 (Homo sapiens, UniProt P42345); assay: Inhibition of mTORC1 in human NCI-PC3 cells assessed as inhibition of p70S6K phosphorylation; assay type: cell-based
[17] = Blood clearance in iv dosed dog; assay type: ADME, organism-based, Canis lupus familiaris; details: whole blood
[18] = Antitumor activity against human MCF7-neo/Her2 xenografted in nude mouse at 12.5 mg/kg, qd measured after 14 days; assay type: functional; details: 336 h, read-out: TGI
Mus musculus [19] = assay: Inhibition of mTORC2-mediated AKT phosphorylation in human PC3 cells xenografted in NCR mouse up to 5 mg/kg, po measured at 6 hrs; assay type: functional, organism-based; set-up: dose 5 mg/kg; details: PC-3
[20] = Volume of distribution at steady state in iv dosed dog; assay type: ADME, organism-based, Canis lupus familiaris; details: in vivo, read-out: Vdss
Canis familiaris = assay: Unbound blood clearance in iv dosed dog; assay type: ADME, organism-based, Canis lupus familiaris; details: in vivo
[21] = biological target: Serine/threonine-protein kinase mTOR (Homo sapiens, UniProt P42345); assay: Inhibition of human recombinant mTOR expressed in insect cells assessed as inhibition of phosphorylation of (GFP)-4-EBP1 protein after 30 mins by fluorescence resonance energy transfer assay
[22] = biological target: T1, Phosphatidylinositol 4,5-bisphosphate 3-kinase catalytic subunit delta isoform (Homo sapiens) (UniProt O00329); assay: Inhibition of PI3Kdelta (unknown origin) at 1 uM
T1 sequence (whole entry): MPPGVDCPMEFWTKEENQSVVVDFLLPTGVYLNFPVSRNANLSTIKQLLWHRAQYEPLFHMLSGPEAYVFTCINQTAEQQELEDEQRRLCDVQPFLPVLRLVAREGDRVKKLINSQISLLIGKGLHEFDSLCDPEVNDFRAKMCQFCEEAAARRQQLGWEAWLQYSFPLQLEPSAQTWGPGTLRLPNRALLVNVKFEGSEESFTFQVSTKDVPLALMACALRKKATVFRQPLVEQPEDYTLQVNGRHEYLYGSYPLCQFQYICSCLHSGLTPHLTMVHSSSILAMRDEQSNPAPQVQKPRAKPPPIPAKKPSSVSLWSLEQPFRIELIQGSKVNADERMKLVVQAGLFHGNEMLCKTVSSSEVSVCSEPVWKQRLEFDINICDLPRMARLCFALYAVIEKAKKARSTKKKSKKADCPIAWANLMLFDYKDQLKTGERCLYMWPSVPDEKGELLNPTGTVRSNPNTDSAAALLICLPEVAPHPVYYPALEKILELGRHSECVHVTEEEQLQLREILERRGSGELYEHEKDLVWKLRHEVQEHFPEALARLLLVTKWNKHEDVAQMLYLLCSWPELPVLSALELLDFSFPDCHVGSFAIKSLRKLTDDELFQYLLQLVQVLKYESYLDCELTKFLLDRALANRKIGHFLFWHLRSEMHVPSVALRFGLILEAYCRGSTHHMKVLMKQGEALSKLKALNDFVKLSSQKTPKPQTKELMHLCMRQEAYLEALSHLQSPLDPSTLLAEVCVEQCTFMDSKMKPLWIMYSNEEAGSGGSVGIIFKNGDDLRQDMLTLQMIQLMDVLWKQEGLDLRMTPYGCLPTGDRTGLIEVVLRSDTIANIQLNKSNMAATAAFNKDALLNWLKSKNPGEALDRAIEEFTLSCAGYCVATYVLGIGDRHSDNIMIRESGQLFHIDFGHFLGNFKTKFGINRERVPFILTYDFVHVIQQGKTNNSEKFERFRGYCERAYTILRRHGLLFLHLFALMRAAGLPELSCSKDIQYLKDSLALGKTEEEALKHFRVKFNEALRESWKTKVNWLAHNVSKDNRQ

[23] = Half life in iv dosed dog; assay type: ADME, organism-based, Canis lupus familiaris; details: in vivo
Mus musculus [24] = organism: Mus musculus; details: NCR, NCI-PC3, 50 to 100 mg/kg
Mus musculus [25] = organism: Mus musculus; details: NCR, NCI-PC3, 50 to 100 mg/kg; remark: listed apart in the source
Plasma [26] = assay: Unbound plasma concentration in NCR nude mouse xenografted with human PC3 cells at 50 to 100 mg/kg, po measured at 6 to 10 hrs; assay type: ADME, organism-based, PC-3; set-up: route oral; details: in vivo
Plasma [27] = assay: Plasma concentration in NCR nude mouse xenografted with human PC3 cells at 50 to 100 mg/kg, po measured at 6 to 10 hrs; assay type: ADME, organism-based, PC-3; set-up: route oral; details: in vivo

Sequence of Cytochrome P450 3A4 (P08684 whole entry): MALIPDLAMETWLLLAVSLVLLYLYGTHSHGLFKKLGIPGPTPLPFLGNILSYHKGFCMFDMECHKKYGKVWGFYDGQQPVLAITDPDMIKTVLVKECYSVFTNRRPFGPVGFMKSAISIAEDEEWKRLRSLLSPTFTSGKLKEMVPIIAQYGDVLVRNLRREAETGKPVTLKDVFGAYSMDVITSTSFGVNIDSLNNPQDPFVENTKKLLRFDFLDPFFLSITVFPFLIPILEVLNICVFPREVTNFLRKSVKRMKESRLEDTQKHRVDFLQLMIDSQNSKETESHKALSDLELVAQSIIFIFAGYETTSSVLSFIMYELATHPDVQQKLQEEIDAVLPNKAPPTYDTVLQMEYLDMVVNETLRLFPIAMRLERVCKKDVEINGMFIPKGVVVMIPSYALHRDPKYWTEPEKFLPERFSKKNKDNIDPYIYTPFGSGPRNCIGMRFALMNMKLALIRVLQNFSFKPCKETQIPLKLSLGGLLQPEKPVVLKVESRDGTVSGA

Compound	IC50 [1]	half-life [2]	CLhep predicted [3]	CL free (Mus musculus [4])	Kinetic_solubility [5]	bioavailability [6]	fraction unbound at 4 h, 5 µM [7]	Vd [8]	IC50 (Cytochrome P450 3A4)	EC50 (PC-3)	CLhep predicted [9]	CLhep predicted [10]	fraction unbound at 4 h, 5 µM [11]	EC50 [12]	fraction unbound at 4 h, 5 µM [13]	clearance [14]	solubility kinetic [5]	other results
CCNC(=O)Nc1ccc(-c2nc3c(c(N4CCOC[C@@H]4C)n2)C[C@@H]2CC[C@H]3N2S(C)(=O)=O)cc1	1.6 nM	1.02 h	26 mL/min/kg	342 mL/min/kg	soluble	53%	0.1	1.59 L/kg	5000 nM	25 nM	11 mL/min/kg	49 mL/min/kg	0.05	47 nM	0.14	17.8 mL/min/kg		
CCNC(=O)Nc1ccc(-c2nc3c(c(N4CCOC[C@@H]4C)n2)C[C@@H]2CC[C@H]3N2C(=O)COC)cc1	2.2 nM	0.82 h	31 mL/min/kg	134 mL/min/kg	soluble	47%	0.21	0.66 L/kg		47 nM	17 mL/min/kg	69 mL/min/kg	0.07	36 nM	0.27	9.38 mL/min/kg		
CCNC(=O)Nc1ccc(-c2nc3c(c(N4CCOC[C@@H]4C)n2)[C@H]2CC[C@@H](C3)N2S(C)(=O)=O)cc1	18 nM								5000 nM	260 nM				806 nM			> 75 µM	
CCNC(=O)Nc1ccc(-c2nc3c(c(N4CCOC[C@@H]4C)n2)CCN(C2COC2)C3)cc1 [RG-7603]				100 mL/min/kg														IC50 (PC-3): 270 nM; inhibition in vivo at 37 mg/kg [15]: 60%; IC50 [12]: 567 nM
CCNC(=O)Nc1ccc(-c2nc3c(c(N4CCOC[C@@H]4C)n2)C[C@H]2CC[C@@H]3N2C)cc1	16 nM				soluble					123 nM				489 nM				
CCNC(=O)Nc1ccc(-c2nc3c(c(N4CCOC[C@@H]4C)n2)C[C@@H]2CC[C@H]3N2C)cc1	2.1 nM	1.3 h	22 mL/min/kg	165 mL/min/kg	soluble	133%	0.32	1.5 L/kg		37 nM	14 mL/min/kg	50 mL/min/kg	0.14	84 nM		24 mL/min/kg		
CCNC(=O)Nc1ccc(-c2nc3c(c(N4CCOC[C@@H]4C)n2)CN(C2COC2)CC3)cc1									2500 nM	797 nM				1200 nM			40 µM (≈ 18.1 µg/mL)	
CCNC(=O)Nc1ccc(-c2nc3c(c(N4CCOC[C@@H]4C)n2)C[C@@H]2CC[C@H]3N2C(C)(C)C(=O)NC)cc1	0.6 nM				soluble					13 nM				17 nM				
CCNC(=O)Nc1ccc(-c2nc3c(c(N4CCOC[C@@H]4C)n2)C[C@@H]2CC[C@H]3N2C2COC2)cc1	3.4 nM	2 h	27 mL/min/kg	38 mL/min/kg	soluble	82%	0.24	0.53 L/kg	> 10000 nM	29 nM	14 mL/min/kg	51 mL/min/kg	0.13	75 nM	0.15	4.8 mL/min/kg		inhibition (Mus musculus [16]): Active; IC50 (mTORC1): 2.7 nM; clearance [17]: 6 mL/min/kg; inhibition in vivo at 12.5 mg/kg [18]: 57%; inhibition (Mus musculus [19]): Active; Vd [20]: 3 L/kg; CL free (Canis familiaris): 44 mL/min/kg; Ki [21]: 1.5 nM; inhibition [22]: 51%; half-life [23]: 3.1 h
CCNC(=O)Nc1ccc(-c2nc3c(c(N4CCOC[C@@H]4C)n2)[C@@H]2CC[C@H](C3)N2C2COC2)cc1	45 nM									579 nM				971 nM			> 75 µM	
CCNC(=O)Nc1ccc(-c2nc3c(c(N4CCOC[C@@H]4C)n2)C[C@@H]2CC[C@H]3N2C(C)=O)cc1	2 nM	1.2 h	24 mL/min/kg	200 mL/min/kg	soluble	40%	0.16	0.54 L/kg		16 nM	15 mL/min/kg	42 mL/min/kg	0.02	61 nM	0.16	4.62 mL/min/kg		
CCNC(=O)Nc1ccc(-c2nc3c(c(N4CCOC[C@@H]4C)n2)[C@H]2CC[C@@H](C3)N2C(C)=O)cc1	30 nM								7300 nM	180 nM				460 nM			> 75 µM	
CCNC(=O)Nc1ccc(-c2nc3c(c(N4CCOC[C@@H]4C)n2)[C@@H]2CC[C@H](C3)N2C)cc1	6.7 nM	1.07 h	28 mL/min/kg	53 mL/min/kg		82%	0.8	2.6 L/kg		152 nM	15 mL/min/kg	58 mL/min/kg	0.54	158 nM	0.81	34 mL/min/kg	> 75 µM	
CCNC(=O)Nc1ccc(-c2nc3c(c(N4CCOC[C@@H]4C)n2)[C@H]2CC[C@@H](C3)N2C)cc1	3.9 nM	0.8 h	18 mL/min/kg	207 mL/min/kg		114%	0.73	4.5 L/kg		103 nM	12 mL/min/kg	42 mL/min/kg	0.32	97 nM	0.62	67 mL/min/kg	> 75 µM	inhibition (Mus musculus [24]): Active; inhibition (Mus musculus [25]): Active; Cp(f) (Plasma [26]): > 320 nM; concentration (Plasma [27]): > 1000 nM
CCNC(=O)Nc1ccc(-c2nc3c(c(N4CCOC[C@@H]4C)n2)[C@H]2CC[C@@H](C3)N2C2COC2)cc1	29 nM								> 10000 nM	180 nM				268 nM			> 75 µM	
CCNC(=O)Nc1ccc(-c2nc3c(c(N4CCOC[C@@H]4C)n2)[C@H]2CC[C@@H](C3)N2CC)cc1	3.2 nM									145 nM				184 nM			> 75 µM	
